Measurements: PubChem BioAssay
Calls of active or inactive are those of the source. Rule as the data show it, unless noted: active = inhibition above about 30%; inactive = the rest.

Columns and labels:
[1] = SK-BR-3 cell growth inhibitors, pilot screen, 24 h, human (AID 572;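 active = viability at or below 10% of carrier control in both of two separate runs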;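 also: compound exposure lasted between 18 and 24 h rather than exactly 24 h; 100% = carrier-treated control wells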); details: SK-BR-3 viability, CellTiter-Glo luminescence, at 10 µM, stronger effect = lower value
[2] = HUVEC growth inhibition – cell-based, human, primary screen (AID 575;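 active = viability at or below 30% in both replicate assays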;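 also: 100% = median of untreated cell wells with 0.1% DMSO on each plate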); details: HUVEC proliferation, CellTiter-Glo luminescence, 72 h; at 10 µM; stronger effect = lower value
Procedure, shortened: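 System: primary human umbilical vein endothelial cells; Quantity: 1250 endothelial cells in each well; Buffer or medium: supplemented EBM, 2% fetal bovine serum; Doses: one dose, 10 µM final, 0.1% DMSO; Incubation: 72 h compound incubation; Technique: ATP-based CellTiter-Glo luminescent read; Evaluation: percent of median DMSO-control luminescence; Controls: vehicle and MePR control wells.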

[3] = growth inhibitors of H69AR lung tumor, primary screen, human, duplicate replicates (AID 580;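 active = viability at or under a set limit in both replicates, limit being median viability minus 3 SD, cut at about 48% in these data, passing the limit was not always enough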;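 also: 100% = mean luminescence of untreated wells and 0% = no signal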); details: H69AR lung tumor cells viability, ATP luminescence, 72 h; at 10 µM; stronger effect = lower value
[4] = reversal of MRP1-mediated doxorubicin resistance, pilot screen, H69AR cells, doxorubicin co-treatment (AID 601;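 active = viability loss from added drug above about 55%, and viability with drug at most 40%, in both replicates, limit read from the data, passing the limit was not always enough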); details: CellTiter-Glo, 72 h, at 10 µM; for differential viability (reversal): stronger effect = higher value
[5] = 384-well plate pilot, post-Golgi transport modulator project, inhibition of yeast transport mutant growth (AID 636; in the data active = inhibition above about 31%); details: absorbance 615 nm, about 18 h, stronger effect = higher value
[6] = growth suppression of yeast trafficking mutant, preliminary HTS, modulators of trafficking downstream of Golgi apparatus project, 1536-format plate, OD 615 nm (AID 637); details: yeast transport mutant growth, absorbance 615 nm, 18 h; stronger effect = higher value
[7] = H69AR cells + 2 uM doxorubicin, measured here: viability with 2 uM doxorubicin, stronger effect = lower value
[8] = H69AR cells, compound alone cytotoxicity

COCC(=O)Nc1cc(OC)ccc1OC
viability [1]: 83% (inactive) | viability [2]: 89% (inactive) | viability [3]: 102% (inactive) | differential viability (reversal) ([4]; H69AR cells + 2 uM doxorubicin): 5.8% (inactive) | viability [4, 7]: 96.1% | viability [4, 8]: 102% | inhibition [5]: -2.86% (inactive) | inhibition [6]: 0.66% (inactive)

O=C(NCc1cccnc1)/C(=N\O)c1ccccc1
viability [1]: 73% (inactive) | viability [2]: 111% (inactive) | viability [3]: 98.8% (inactive) | differential viability (reversal) ([4]; H69AR cells + 2 uM doxorubicin): 13.2% (inactive) | viability [4, 7]: 85.6% | viability [4, 8]: 98.8% | inhibition [5]: -6.08% (inactive) | inhibition [6]: -3.82% (inactive)

O=S(=O)(c1ccc2c(c1)OCCO2)N1CCC(n2nnc3cc(F)ccc32)CC1
viability [1]: 91% (inactive) | viability [2]: 74.8% (inactive) | viability [3]: 84.2% (inactive) | differential viability (reversal) ([4]; H69AR cells + 2 uM doxorubicin): -5.86% (inactive) | viability [4, 7]: 90.1% | viability [4, 8]: 84.2% | inhibition [5]: -9.04% (inactive) | inhibition [6]: -1.77% (inactive)

Cc1nnc(N(C)C(=O)Cc2ccc3c(c2)OCO3)s1
viability [1]: 94% (inactive) | viability [2]: 92.6% (inactive) | viability [3]: 94.6% (inactive) | differential viability (reversal) ([4]; H69AR cells + 2 uM doxorubicin): 5.27% (inactive) | viability [4, 7]: 89.3% | viability [4, 8]: 94.6% | inhibition [5]: 2.47% (inactive) | inhibition [6]: 8.71% (inactive)

O=C1CCCN1Cc1ncnn1-c1ccccc1
viability [1]: 89% (inactive) | viability [2]: 108% (inactive) | viability [3]: 112% (inactive) | differential viability (reversal) ([4]; H69AR cells + 2 uM doxorubicin): 14.7% (inactive) | viability [4, 7]: 97.1% | viability [4, 8]: 112% | inhibition [5]: 0.27% (inactive) | inhibition [6]: -6.55% (inactive)

CN(C)CCC(c1ccc(Br)cc1)c1ccccn1 (stereo unspecified)
viability [1]: 110% (inactive) | viability [2]: 80.3% (inactive) | viability [3]: 102% (inactive) | differential viability (reversal) ([4]; H69AR cells + 2 uM doxorubicin): 10.6% (inactive) | viability [4, 7]: 91.4% | viability [4, 8]: 102% | inhibition [5]: -2.73% (inactive) | inhibition [6]: -3.5% (inactive)

O=C(NCCC1=CCCCC1)C1CCN(S(=O)(=O)c2cnc[nH]2)CC1
viability [1]: 83% (inactive) | viability [2]: 111% (inactive) | viability [3]: 104% (inactive) | differential viability (reversal) ([4]; H69AR cells + 2 uM doxorubicin): 15.5% (inactive) | viability [4, 7]: 88.1% | viability [4, 8]: 104% | inhibition [5]: -5.6% (inactive) | inhibition [6]: -1.27% (inactive)

COc1ccc(NC(=O)N(C2CCCCC2)C2CCN(C(C)C)CC2)c(OC)c1
viability [1]: 87% (inactive) | viability [2]: 100% (inactive) | viability [3]: 103% (inactive) | differential viability (reversal) ([4]; H69AR cells + 2 uM doxorubicin): 19.4% (inactive) | viability [4, 7]: 83.2% | viability [4, 8]: 103% | inhibition [5]: -2.73% (inactive) | inhibition [6]: -7.87% (inactive)

COc1ccccc1-n1c(SCC(=O)NC(C)(C)C)nnc1-c1ccco1
viability [1]: 82% (inactive) | viability [2]: 104% (inactive) | viability [3]: 96.1% (inactive) | differential viability (reversal) ([4]; H69AR cells + 2 uM doxorubicin): -15.2% (inactive) | viability [4, 7]: 111% | viability [4, 8]: 96.1% | inhibition [5]: -4.79% (inactive) | inhibition [6]: -3.45% (inactive)

CC(=O)c1ccc(NC(=O)CCc2c(C)nc3ncnn3c2C)cc1
viability [1]: 100% (inactive) | viability [2]: 87.5% (inactive) | viability [3]: 93.1% (inactive) | differential viability (reversal) ([4]; H69AR cells + 2 uM doxorubicin): 6.04% (inactive) | viability [4, 7]: 87.1% | viability [4, 8]: 93.1% | inhibition [5]: -1.3% (inactive) | inhibition [6]: -5.08% (inactive)

O=C(COC(=O)c1cnccn1)Nc1ccc2c(c1)OCO2
viability [1]: 130% (inactive) | viability [2]: 82% (inactive) | viability [3]: 91.6% (inactive) | differential viability (reversal) ([4]; H69AR cells + 2 uM doxorubicin): 2.88% (inactive) | viability [4, 7]: 88.7% | viability [4, 8]: 91.6% | inhibition [5]: 0.65% (inactive) | inhibition [6]: 2.46% (inactive)

CCCCN(Cc1cc2cc(OC)ccc2[nH]c1=O)C(=O)c1ccccn1
viability [1]: 102% (inactive) | viability [2]: 98% (inactive) | viability [3]: 102% (inactive) | differential viability (reversal) ([4]; H69AR cells + 2 uM doxorubicin): 6.81% (inactive) | viability [4, 7]: 95% | viability [4, 8]: 102% | inhibition [5]: -5.14% (inactive) | inhibition [6]: -3.82% (inactive)
